Source: ChEMBL document CHEMBL4811225 (J Med Chem, 2021)
Where a SMILES comes first, the peptide text is derived from it. Bridges are numbered along the chain shown (N, C = ends).

How the values were obtained:
[1] = target: Nicotinic acetylcholine receptor alpha6/alpha3/beta4 (Rattus norvegicus, UniProt P04757+P12392+P43143); format: cell-based, Oocyte
[2] = target: T1, Nicotinic acetylcholine receptor alpha6/alpha3/beta4 (Rattus norvegicus) (UniProt P04757+P12392+P43143); assay: Inhibition of rat alpha6beta4 nAChR expressed in Xenopus laevis oocytes assessed as recovery of acethylcholine-evoked currents at 10 uM treated for 10 mins followed by compound washout by two-electrode voltage-clamp method relative to control; format: cell-based; design: scale not given: the % may be the effect or the level left; settings: Oocyte
[3] = target: T2, Neuronal acetylcholine receptor; alpha2/beta4 (Homo sapiens, UniProt P30926+Q15822); assay: Inhibition of human alpha2beta4 nAChR expressed in Xenopus laevis oocytes assessed as inhibition of acetylcholine-induced current response by two-electrode voltage-clamp method; format: cell-based, Oocyte
T2 sequence (P30926 whole entry, the tested form may be a part): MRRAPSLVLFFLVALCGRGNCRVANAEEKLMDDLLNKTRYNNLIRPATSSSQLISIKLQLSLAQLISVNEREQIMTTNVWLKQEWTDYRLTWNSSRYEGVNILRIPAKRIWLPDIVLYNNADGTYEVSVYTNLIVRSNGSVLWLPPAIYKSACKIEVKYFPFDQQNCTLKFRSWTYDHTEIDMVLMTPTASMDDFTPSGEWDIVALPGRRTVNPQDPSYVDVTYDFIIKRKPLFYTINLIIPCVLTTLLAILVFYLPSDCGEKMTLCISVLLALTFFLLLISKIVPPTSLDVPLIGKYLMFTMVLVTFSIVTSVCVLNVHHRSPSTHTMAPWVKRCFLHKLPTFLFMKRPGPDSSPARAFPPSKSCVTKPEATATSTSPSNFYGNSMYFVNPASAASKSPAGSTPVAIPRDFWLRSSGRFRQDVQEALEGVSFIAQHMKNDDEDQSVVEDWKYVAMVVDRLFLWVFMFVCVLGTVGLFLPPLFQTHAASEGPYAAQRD
T2 sequence (Q15822 whole entry, the tested form may be a part): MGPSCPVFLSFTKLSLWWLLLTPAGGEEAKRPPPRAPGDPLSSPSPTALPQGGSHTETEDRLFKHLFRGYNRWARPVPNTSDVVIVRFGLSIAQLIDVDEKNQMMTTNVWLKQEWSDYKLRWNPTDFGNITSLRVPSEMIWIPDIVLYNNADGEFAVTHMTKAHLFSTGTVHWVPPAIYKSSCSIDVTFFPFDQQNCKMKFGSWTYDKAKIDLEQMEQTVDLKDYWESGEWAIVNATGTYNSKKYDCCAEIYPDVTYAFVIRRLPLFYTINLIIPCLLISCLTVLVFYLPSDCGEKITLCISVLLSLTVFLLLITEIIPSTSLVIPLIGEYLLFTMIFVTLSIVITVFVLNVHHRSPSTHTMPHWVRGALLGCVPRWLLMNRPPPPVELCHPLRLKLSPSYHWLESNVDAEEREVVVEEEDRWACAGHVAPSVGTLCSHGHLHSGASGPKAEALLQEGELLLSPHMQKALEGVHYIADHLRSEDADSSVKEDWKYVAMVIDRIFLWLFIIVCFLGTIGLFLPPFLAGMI
Summary of the method: (§1)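 TEVC on stage IV–V oocytes 1–5 days after equal-ratio cRNA injection (α2β4, α3β4, α4β4, α7). ACh 300 μM, 1 s pulses at 60 s intervals under frog saline perfusion. Peptide perfused to 1 μM, normalized to average of three control responses; higher concentrations by 5 min static bath. IC50 with 95% CI, n oocytes.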

[4] = target: Neuronal acetylcholine receptor; alpha3/beta2 (Rattus norvegicus, UniProt P04757+P12390); format: cell-based, Oocyte
[5] = target: Neuronal acetylcholine receptor; alpha3/beta4 (Homo sapiens, UniProt P30926+P32297); assay: Inhibition of human alpha3beta4 nAChR expressed in Xenopus laevis oocytes assessed as inhibition of acetylcholine-induced current response by two-electrode voltage-clamp method; format: cell-based, Oocyte
Chain of Neuronal acetylcholine receptor; alpha3/beta4 (Homo sapiens, UniProt P30926+P32297) (P30926 whole entry): as the sequence (P30926 whole entry, the tested form may be a part) above
Chain of Neuronal acetylcholine receptor; alpha3/beta4 (Homo sapiens, UniProt P30926+P32297) (P32297 whole entry): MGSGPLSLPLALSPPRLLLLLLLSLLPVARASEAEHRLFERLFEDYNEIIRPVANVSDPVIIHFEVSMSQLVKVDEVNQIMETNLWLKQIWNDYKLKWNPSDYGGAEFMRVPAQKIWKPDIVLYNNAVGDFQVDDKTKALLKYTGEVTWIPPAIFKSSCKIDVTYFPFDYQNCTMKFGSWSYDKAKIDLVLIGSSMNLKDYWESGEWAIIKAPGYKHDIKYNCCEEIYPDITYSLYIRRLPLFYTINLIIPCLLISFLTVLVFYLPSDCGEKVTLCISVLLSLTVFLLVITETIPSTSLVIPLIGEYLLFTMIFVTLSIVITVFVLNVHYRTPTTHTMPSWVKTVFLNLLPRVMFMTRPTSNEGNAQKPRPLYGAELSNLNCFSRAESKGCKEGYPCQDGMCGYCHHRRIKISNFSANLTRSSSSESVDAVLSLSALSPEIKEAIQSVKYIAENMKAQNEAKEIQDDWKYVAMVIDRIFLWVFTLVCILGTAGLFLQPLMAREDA
Summary of the method: as §1

[6] = target: Neuronal acetylcholine receptor; alpha3/beta4 (Rattus norvegicus, UniProt P04757+P12392); format: cell-based, Oocyte
[7] = target: Neuronal acetylcholine receptor; alpha4/beta2 (Rattus norvegicus, UniProt P09483+P12390); format: cell-based, Oocyte
Chain of Neuronal acetylcholine receptor; alpha4/beta2 (P09483 whole entry): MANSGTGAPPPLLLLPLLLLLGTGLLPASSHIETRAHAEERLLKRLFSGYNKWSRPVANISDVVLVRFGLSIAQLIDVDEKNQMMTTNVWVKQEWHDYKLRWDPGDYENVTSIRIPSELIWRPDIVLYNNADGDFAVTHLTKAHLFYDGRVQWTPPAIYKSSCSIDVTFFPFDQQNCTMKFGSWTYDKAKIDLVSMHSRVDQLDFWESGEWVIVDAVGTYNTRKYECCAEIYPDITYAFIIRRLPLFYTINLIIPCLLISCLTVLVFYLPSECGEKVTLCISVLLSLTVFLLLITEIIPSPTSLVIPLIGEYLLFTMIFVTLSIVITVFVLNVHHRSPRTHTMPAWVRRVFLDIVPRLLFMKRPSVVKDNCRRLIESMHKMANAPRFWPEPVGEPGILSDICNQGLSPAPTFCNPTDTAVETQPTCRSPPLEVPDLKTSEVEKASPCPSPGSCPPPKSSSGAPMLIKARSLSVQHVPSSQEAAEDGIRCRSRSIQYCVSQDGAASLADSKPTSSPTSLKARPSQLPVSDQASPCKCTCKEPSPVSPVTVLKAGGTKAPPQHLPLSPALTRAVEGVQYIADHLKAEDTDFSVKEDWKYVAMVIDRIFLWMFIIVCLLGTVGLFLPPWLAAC
Chain of Neuronal acetylcholine receptor; alpha4/beta2 (P12390 whole entry): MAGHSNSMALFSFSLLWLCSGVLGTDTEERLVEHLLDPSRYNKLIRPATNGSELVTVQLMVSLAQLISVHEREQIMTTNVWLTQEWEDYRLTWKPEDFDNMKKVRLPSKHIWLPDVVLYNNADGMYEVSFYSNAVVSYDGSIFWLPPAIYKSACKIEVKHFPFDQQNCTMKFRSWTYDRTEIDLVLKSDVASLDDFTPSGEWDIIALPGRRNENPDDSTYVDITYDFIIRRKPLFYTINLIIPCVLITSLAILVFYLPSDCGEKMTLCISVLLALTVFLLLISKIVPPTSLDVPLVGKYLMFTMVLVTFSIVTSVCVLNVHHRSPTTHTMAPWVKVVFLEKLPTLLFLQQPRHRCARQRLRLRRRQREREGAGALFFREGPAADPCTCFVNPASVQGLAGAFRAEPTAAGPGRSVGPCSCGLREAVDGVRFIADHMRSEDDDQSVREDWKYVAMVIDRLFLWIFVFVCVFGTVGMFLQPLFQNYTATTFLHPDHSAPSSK

[8] = target: Neuronal acetylcholine receptor subunit alpha-7 (Rattus norvegicus, UniProt Q05941); format: cell-based, Oocyte
Chain of Neuronal acetylcholine receptor subunit alpha-7 (Q05941 whole entry): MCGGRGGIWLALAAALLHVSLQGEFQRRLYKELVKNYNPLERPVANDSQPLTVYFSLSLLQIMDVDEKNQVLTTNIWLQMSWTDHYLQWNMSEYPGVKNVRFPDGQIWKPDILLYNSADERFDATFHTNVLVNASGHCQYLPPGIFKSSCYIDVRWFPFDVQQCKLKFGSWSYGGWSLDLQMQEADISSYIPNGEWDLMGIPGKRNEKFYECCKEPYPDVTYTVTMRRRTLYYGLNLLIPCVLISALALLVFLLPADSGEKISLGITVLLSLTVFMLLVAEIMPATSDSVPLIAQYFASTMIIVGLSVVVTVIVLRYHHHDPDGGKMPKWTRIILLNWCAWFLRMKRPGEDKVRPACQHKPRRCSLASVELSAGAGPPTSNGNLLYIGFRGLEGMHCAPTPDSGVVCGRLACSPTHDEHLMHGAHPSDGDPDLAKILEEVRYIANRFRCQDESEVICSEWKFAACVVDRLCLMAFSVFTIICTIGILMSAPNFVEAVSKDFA

[9] = species: Homo sapiens; assay: Selectivity ratio of IC50 for human alpha1beta1deltaepsilon nAChR to IC50 for human alpha6/alpha3beta4 nAChR
Summary of the method: (§2)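 Ratio of each subtype's IC50, from TEVC inhibition of ACh-evoked currents in X. laevis oocytes, to the IC50 at the same species' α6/α3β4 nAChR; IC50 values with 95% CI, n = number of oocytes.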

[10] = species: Homo sapiens; assay: Selectivity ratio of IC50 for human alpha3beta2 nAChR to IC50 for human alpha6/alpha3beta4 nAChR
Summary of the method: as §2

[11] = species: Rattus norvegicus; assay: Selectivity ratio of IC50 for rat alpha3beta2 nAChR to IC50 for rat alpha6/alpha3beta4 nAChR
Summary of the method: as §2

[12] = species: Homo sapiens; assay: Selectivity ratio of IC50 for human alpha3beta4 nAChR to IC50 for human alpha6/alpha3beta4 nAChR
Summary of the method: as §2

[13] = species: Rattus norvegicus; assay: Selectivity ratio of IC50 for rat alpha3beta4 nAChR to IC50 for rat alpha6/alpha3beta4 nAChR
Summary of the method: as §2

[14] = species: Homo sapiens; assay: Selectivity ratio of IC50 for human alpha4beta2 nAChR to IC50 for human alpha6/alpha3beta4 nAChR
Summary of the method: as §2

[15] = species: Rattus norvegicus; assay: Selectivity ratio of IC50 for rat alpha4beta2 nAChR to IC50 for rat alpha6/alpha3beta4 nAChR
Summary of the method: as §2

[16] = species: Homo sapiens; assay: Selectivity ratio of IC50 for human alpha4beta4 nAChR to IC50 for human alpha6/alpha3beta4 nAChR
Summary of the method: as §2

[17] = species: Rattus norvegicus; assay: Selectivity ratio of IC50 for rat alpha6/alpha3beta2beta3 nAChR to IC50 for rat alpha6/alpha3beta4 nAChR
Summary of the method: as §2

[18] = species: Homo sapiens; assay: Selectivity ratio of IC50 for human alpha7 nAChR to IC50 for human alpha6/alpha3beta4 nAChR
Summary of the method: as §2

[19] = species: Rattus norvegicus; assay: Selectivity ratio of IC50 for rat alpha7 nAChR to IC50 for rat alpha6/alpha3beta4 nAChR
Summary of the method: as §2

[20] = species: Homo sapiens; assay: Selectivity ratio of IC50 for human alpha9alpha10 nAChR to IC50 for human alpha6/alpha3beta4 nAChR
Summary of the method: as §2

[21] = target: T2, Neuronal acetylcholine receptor; alpha2/beta4; assay: Inhibition of human alpha2beta4 nAChR expressed in Xenopus laevis oocytes assessed as inhibition of acetylcholine-induced current response at 10 uM by two-electrode voltage-clamp method relative to control; format: cell-based; settings: Oocyte
Summary of the method: (§3)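 Stage IV–V X. laevis oocytes expressing equal-ratio cRNAs of α2β4, α3β4, α4β4 or α7 subunits; TEVC 1–5 days after injection. ACh 300 μM, 1 s at 60 s intervals. 10 μM peptide as 5 min static bath, normalized to ACh response after 5 min bath of control saline; mean ± SD, n = 4.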

[22] = target: Neuronal acetylcholine receptor; alpha2/beta2 (Rattus norvegicus) (UniProt P12389+P12390); assay: Inhibition of rat alpha2beta2 nAChR expressed in Xenopus laevis oocytes assessed as inhibition of acetylcholine-induced current response at 10 uM by two-electrode voltage-clamp method relative to control; format: cell-based; settings: Oocyte
Summary of the method: (§4)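 Oocytes (stage IV–V) injected with equal-ratio cRNAs of cloned subunits; TEVC 1–5 days post-injection. ACh 100 μM for β2-containing and α9α10 subtypes, 1 s pulses every 60 s. Peptide 10 μM in 5 min static bath; response normalized to ACh response after 5 min control-saline bath; mean ± SD, n = 4.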

[23] = target: Neuronal acetylcholine receptor; alpha2/beta4 (Rattus norvegicus) (UniProt P12389+P12392); assay: Inhibition of rat alpha2beta4 nAChR expressed in Xenopus laevis oocytes assessed as inhibition of acetylcholine-induced current response at 10 uM by two-electrode voltage-clamp method relative to control; format: cell-based; settings: Oocyte
Summary of the method: as §3

[24] = target: Neuronal acetylcholine receptor; alpha4/beta2 (Rattus norvegicus) (UniProt P09483+P12390); assay: Inhibition of rat alpha4beta2 nAChR expressed in Xenopus laevis oocytes assessed as inhibition of acetylcholine-induced current response at 10 uM by two-electrode voltage-clamp method relative to control; format: cell-based; settings: Oocyte
Summary of the method: as §4

[25] = target: Neuronal acetylcholine receptor; alpha4/beta4 (Rattus norvegicus) (UniProt P09483+P12392); assay: Inhibition of rat alpha4beta4 nAChR expressed in Xenopus laevis oocytes assessed as inhibition of acetylcholine-induced current response at 10 uM by two-electrode voltage-clamp method relative to control; format: cell-based; settings: Oocyte
Summary of the method: as §3

[26] = target: Neuronal acetylcholine receptor subunit alpha-7 (Rattus norvegicus) (UniProt Q05941); assay: Inhibition of rat alpha7 nAChR expressed in Xenopus laevis oocytes assessed as inhibition of acetylcholine-induced current response at 10 uM by two-electrode voltage-clamp method relative to control; format: cell-based; settings: Oocyte
Chain of Neuronal acetylcholine receptor subunit alpha-7 (Rattus norvegicus) (Q05941 whole entry): as above
Summary of the method: as §3

[27] = target: Nicotinic acetylcholine receptor alpha9/alpha10 (Rattus norvegicus) (UniProt P43144+Q9JLB5); assay: Inhibition of rat alpha9alpha10 nAChR expressed in Xenopus laevis oocytes assessed as inhibition of acetylcholine-induced current response at 10 uM by two-electrode voltage-clamp method relative to control; format: cell-based; settings: Oocyte
Summary of the method: as §4

[28] = target: Nicotinic acetylcholine receptor alpha6/alpha3/beta4 (Homo sapiens, UniProt P30926+P32297+Q15825); settings: Oocyte
[29] = target: T1, Nicotinic acetylcholine receptor alpha6/alpha3/beta4 (Rattus norvegicus); settings: Oocyte

In the case of `CC[C@H](C)[C@@H]1NC(=O)[C@H](CCC(=O)O)NC(=O)[C@@H]2CCCN2C(=O)[C@H](Cc2cnc[nH]2)NC(=O)[C@H](CC(N)=O)NC(=O)[C@H](C(C)C)NC(=O)[C@H](CC(N)=O)NC(=O)[C@@H]2CSSC[C@H](NC(=O)CN)C(=O)N[C@@H](CSSC[C@@H](C(N)=O)NC1=O)C(=O)N[C@@H](CO)C(=O)N[C@@H](Cc1cnc[nH]1)C(=O)N1CCC[C@H]1C(=O)N[C@@H](C(C)C)C(=O)N2` (H-GCCSHPVCNVNHPEIC-NH2; disulfide 2-8, 3-16), the IC50 [1] is reported as 0.48 nM, the Activity [2] is reported as 6% and the IC50 [3] is reported as greater than 10000 nM. It also gave an IC50 [4] greater than 10000 nM, an IC50 [5] of 179 nM and an IC50 [6] of 230 nM. It also gave an IC50 [7] greater than 10000 nM, an IC50 [8] greater than 10000 nM and a Ratio IC50 [9] greater than 50000. For the same compound, the Ratio IC50 [10] was greater than 50000, the Ratio IC50 [11] was greater than 20000 and the Ratio IC50 [12] was 895. It also gave a Ratio IC50 [13] of 489, a Ratio IC50 [14] greater than 10000 and a Ratio IC50 [15] greater than 20000. It also gave a Ratio IC50 [16] of 20100, a Ratio IC50 [17] of 227 and a Ratio IC50 [18] greater than 50000. The Ratio IC50 [19] was greater than 20000, the Ratio IC50 [20] was greater than 50000 and the inhibition [21] was 84%. The inhibition [22] was 98%, the inhibition [23] was 85% and the inhibition [24] was 81%. The inhibition [25] was 81%, the inhibition [26] was 82% and the inhibition [27] was 69%. It also gave a deltalogIC50 [28] of -1.5 and a deltalogIC50 [29] of -2.4.
